# Assays:
# [1] = biological target: Nitric oxide synthase 1 (Rattus norvegicus) (UniProt P29476); test: Percentage inhibition of rat striatal neural nitric oxide synthase (nNOS) activity at 1 mM by quantifying L-[3H]citrulline production
# Procedure, shortened: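 Striatal homogenate was made in pH 7.6 Tris buffer with DTT and protease inhibitors, then spun 1000g for 5 min. Supernatant was incubated with 25 mM Tris, 1 mM DTT, 30 μM H4-biopterin, 10 μM FAD, 0.1 mM CaCl2, 10 μM L-arginine plus 50 nM L-[3H]-arginine, 0.75 mM NADPH and compound at 1 mM final in DMSO, 37 °C, 30 min. L-[3H]-citrulline separated on Dowex-50W and counted. NADPH-free blank subtracted. Three experiments in triplicate.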
# [2] = biological target: Kynurenine 3-monooxygenase (Rattus norvegicus) (UniProt O88867); test: Percent activity of rat striatal kynurenine 3-hydroxylase (KYN3OH) activity at 1 mM by quantifying 3-hydroxykynurenine production
# Kynurenine 3-monooxygenase (Rattus norvegicus), sequence (O88867 whole entry, looked up): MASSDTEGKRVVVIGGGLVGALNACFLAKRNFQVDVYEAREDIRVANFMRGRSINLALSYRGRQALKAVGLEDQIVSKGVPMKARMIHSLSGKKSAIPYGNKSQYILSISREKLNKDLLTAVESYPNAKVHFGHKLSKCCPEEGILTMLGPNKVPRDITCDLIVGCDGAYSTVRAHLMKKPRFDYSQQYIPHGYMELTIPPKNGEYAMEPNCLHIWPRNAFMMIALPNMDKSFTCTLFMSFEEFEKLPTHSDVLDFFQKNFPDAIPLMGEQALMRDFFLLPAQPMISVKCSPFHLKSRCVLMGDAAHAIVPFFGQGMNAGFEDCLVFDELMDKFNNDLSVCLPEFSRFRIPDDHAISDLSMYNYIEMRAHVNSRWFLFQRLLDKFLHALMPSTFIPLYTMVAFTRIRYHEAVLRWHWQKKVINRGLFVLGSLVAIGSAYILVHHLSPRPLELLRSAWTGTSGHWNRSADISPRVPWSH
# Nitric oxide synthase 1 (Rattus norvegicus), sequence (P29476 whole entry): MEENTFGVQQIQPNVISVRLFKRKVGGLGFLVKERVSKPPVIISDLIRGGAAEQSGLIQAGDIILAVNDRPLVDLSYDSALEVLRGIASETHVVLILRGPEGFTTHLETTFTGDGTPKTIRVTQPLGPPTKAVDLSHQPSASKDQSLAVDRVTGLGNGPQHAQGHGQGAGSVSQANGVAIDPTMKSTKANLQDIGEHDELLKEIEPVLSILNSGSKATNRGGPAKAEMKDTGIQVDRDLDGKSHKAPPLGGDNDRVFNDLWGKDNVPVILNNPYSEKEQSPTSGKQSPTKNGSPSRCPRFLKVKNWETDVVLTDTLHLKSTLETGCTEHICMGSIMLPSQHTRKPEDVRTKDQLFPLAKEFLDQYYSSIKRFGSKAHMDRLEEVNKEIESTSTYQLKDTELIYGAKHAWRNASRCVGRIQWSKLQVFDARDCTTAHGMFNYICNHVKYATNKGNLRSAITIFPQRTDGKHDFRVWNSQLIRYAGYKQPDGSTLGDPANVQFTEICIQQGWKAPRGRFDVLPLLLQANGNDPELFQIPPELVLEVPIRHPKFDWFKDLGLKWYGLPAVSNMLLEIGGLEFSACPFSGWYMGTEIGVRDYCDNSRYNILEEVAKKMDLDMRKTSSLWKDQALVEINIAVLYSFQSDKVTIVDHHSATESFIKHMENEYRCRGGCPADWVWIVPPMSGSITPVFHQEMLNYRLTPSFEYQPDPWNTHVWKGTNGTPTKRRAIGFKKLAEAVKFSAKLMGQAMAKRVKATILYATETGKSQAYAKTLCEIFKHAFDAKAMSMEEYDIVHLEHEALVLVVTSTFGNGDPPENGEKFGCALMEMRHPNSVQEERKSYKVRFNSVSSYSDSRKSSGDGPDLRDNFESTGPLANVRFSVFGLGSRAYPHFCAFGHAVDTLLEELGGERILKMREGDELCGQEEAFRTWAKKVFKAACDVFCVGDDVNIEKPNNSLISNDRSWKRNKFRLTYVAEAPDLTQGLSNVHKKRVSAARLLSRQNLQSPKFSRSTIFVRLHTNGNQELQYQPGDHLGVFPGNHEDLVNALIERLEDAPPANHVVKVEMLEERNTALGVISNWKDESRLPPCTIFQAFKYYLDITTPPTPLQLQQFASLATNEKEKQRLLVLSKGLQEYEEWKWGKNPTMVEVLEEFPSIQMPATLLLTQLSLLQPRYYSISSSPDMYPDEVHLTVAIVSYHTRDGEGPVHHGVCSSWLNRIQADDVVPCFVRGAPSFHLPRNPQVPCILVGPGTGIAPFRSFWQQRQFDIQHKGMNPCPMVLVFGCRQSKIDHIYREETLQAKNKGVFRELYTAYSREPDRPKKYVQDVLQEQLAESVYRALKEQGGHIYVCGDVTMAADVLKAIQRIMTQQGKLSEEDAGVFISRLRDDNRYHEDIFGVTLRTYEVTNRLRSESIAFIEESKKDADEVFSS
SMILES,inhibition [1] [%],% activity [2] [%]
COc1ccc(N)c(C(=O)CCNC(=O)C2CC2)c1,40.4,99.9
COc1ccc(N)c(C(=O)CCNC(=O)C2CCC2)c1,33.7,92.2
CCCCC(=O)NCCC(=O)c1cc(OC)ccc1N,39.6,97.2
COc1ccc(N)c(C(=O)CCNC(=O)c2ccccc2)c1,46.5,97.2
COc1ccc(N)c(C(=O)CCNC(=O)C2CCCC2)c1,45,96.3
COc1ccc(N)c(C(=O)CCNC(=O)C2CCCCC2)c1,48.2,99.6

# Second part, the compound after the results:
inhibition [1] [%],% activity [2] [%],SMILES
50.9,99.4,CCC(=O)NCCC(=O)c1cc(OC)ccc1N
65.4,102,COc1ccc(N)c(C(=O)CCNC(C)=O)c1
31.7,–,CC(=O)NCCC(=O)c1cc(Cl)ccc1N
23.3,–,Nc1ccc(Cl)cc1C(=O)CCNC(=O)C1CC1
42.8,–,CCCC(=O)NCCC(=O)c1cc(OC)ccc1N
21.7,–,Nc1ccc(Cl)cc1C(=O)CCNC(=O)c1ccccc1

# Source: ChEMBL document CHEMBL1140421, “Kynurenamines as neural nitric oxide synthase inhibitors” (J Med Chem, 2005)
